Source: PubChem BioAssay (Broad Institute)
Compounds with a hit are over-represented: about 3% of the library has one in this group of screens.
Cneo AK release: causes C. neoformans cell lysis. adenylate kinase release luminescence, 4 h; normalised: neutral wells 0, clomiphene wells 100. lysis activity, % at 15 µM. 360,000 tested, 0.2% active. AID 651654;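 active means mean lysis activity across replicates of at least 80%, whatever share of replicates individually reach that level; inactive means mean lysis activity below 80%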
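Material: C. neoformans cells | Amount: Yeast cell density of 5 × 10^6 cells/mL | Medium: Fresh YPD growth medium | Dosing: Single dose | Times: Static 4 h at 37 °C with compound, 1 h detection | Detection: AK luminescence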
C2C12 statin: protects C2C12 myotubes from simvastatin toxicity; ATP luminescence, 48 h; scaled: DMSO 0, geranylgeraniol control 100; rescue of ATP level, % at 7.49 µM; 330,000 tested, 0.78% active;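 active means mean ATP rescue above about 67%, or every replicate alone reaching that limit, limit read from the data, passing the limit was not always enough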;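 further: myotubes were challenged with 10 µM simvastatin during compound exposure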
PGC1a acetyl inh: PGC1a acetylation modulation, inhibitor mode | inhibition, % at 15.6 µM | 350,000 tested, 0.17% active | U2OS PGC1a acetylation, AlphaScreen anti-acetyl-lysine; with virally co-expressed GCN5 acetyltransferase;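 active means every replicate shows inhibition of at least 40%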
SIRT5 inh: sirtuin-5 (human) deacylase inhibition; Purified SirT5, succinyl-peptide AMC, trypsin-coupled fluorescence; inhibition, % at 15 µM; 330,000 tested, 1.1% active; in the data active means inhibition above about 15%
Target sequence (Q9NXA8 whole entry, looked up): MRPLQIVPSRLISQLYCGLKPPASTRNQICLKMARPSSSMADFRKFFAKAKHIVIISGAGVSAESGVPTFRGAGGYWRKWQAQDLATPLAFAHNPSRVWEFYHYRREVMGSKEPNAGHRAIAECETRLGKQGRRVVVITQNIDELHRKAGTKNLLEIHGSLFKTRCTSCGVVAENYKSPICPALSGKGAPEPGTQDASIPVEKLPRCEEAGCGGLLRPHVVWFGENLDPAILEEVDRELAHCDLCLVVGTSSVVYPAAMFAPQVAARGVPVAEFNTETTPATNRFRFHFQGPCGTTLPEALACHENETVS
rRNA inh HTS: inhibits bacterial ribosomal RNA function over humanized ribosomes | E. coli WT GFP vs humanized-ribosome RFP mutants, fluorescence, 24 h; stronger effect = lower value; DMSO median 0, no signal -100 | GFP signal change (wild-type ribosome), % (test concentration not listed) | 350,000 tested, 1.6% active;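 active means significant combined selectivity score with lowered wild-type GFP, culture density cut under 30%, mutant RFP and density less affected; inactive means any of these conditions unmet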
S100A4 inh HTS: blocks human S100A4 binding to myosin IIA peptide | P26447 | S100A4/TAMRA-MyoIIA peptide fluorescence polarization | inhibition, % at 10.7 µM | 360,000 tested, 0.14% active;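 active means mean inhibition of at least 70% across replicates, with every replicate also reaching that level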
Target sequence (P26447 whole entry, looked up): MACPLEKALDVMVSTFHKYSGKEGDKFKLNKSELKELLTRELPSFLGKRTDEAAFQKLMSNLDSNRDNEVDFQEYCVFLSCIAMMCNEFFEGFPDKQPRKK
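Material: human S100A4 monomer with TAMRA-labelled myosin IIA peptide; buffer or medium: HEPES pH 7.2 with CaCl2, KCl, NaCl, DTT, Triton; compound dosing: one concentration per compound; schedule: 5 min incubation before reading; benchmarks: neutral control DMSO, positive control TFP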
A number is an active result; – = inactive; · = not tested or not shown; ! = not active in a repeat.

SMILES | Cneo AK release | C2C12 statin | PGC1a acetyl inh | SIRT5 inh | rRNA inh HTS | S100A4 inh HTS
COc1ccc(NC(=O)N(C)C[C@@H]2OCCCC[C@H](C)Oc3ccc(NC(=O)Nc4ccc5c(c4)OCO5)cc3C(=O)N([C@H](C)CO)C[C@@H]2C)cc1 | 92 | – | – | – | – | –
Cc1cccc(NC(=O)c2nc[nH]c2C(=O)N(C)CCO)c1 | · | · | · | – | -40 | –
O=C(CN1CCOCC1)N/N=C/c1ccc(-c2ccc(C(=O)O)cc2)o1 | · | · | – | 17 | – | –
Cc1ccc(S(=O)(=O)N2CCC(=O)N([C@H](COCc3cccc(Cl)c3)Cc3ccccc3)CC2)cc1 | · | · | · | 40 | – | –
O=C(O)/C=C/c1cn(-c2ccccc2)nc1-c1ccccc1 | – | 90 | – | – | – | –
C[C@H]1CN([C@@H](C)CO)C(=O)c2cccc(NC(=O)c3ccncc3)c2O[C@@H]1CN(C)Cc1ccc(Oc2ccccc2)cc1 | – | – | – | – | · | –
COc1ccc(NC(=O)Nc2ccc3c(c2)C(=O)N([C@@H](C)CO)C[C@@H](C)[C@H](CN(C)C(=O)Nc2ccc(C(F)(F)F)cc2)OCCCC[C@@H](C)O3)cc1 | – | · | – | 18 | – | –
COc1ccc(S(=O)(=O)N2CCOCC2)cc1NC(=O)COC(=O)c1[nH]c(C)c(C(C)=O)c1C | – | – | – | 17 | – | –
Cc1nc(S(=O)(=O)N(C)Cc2ccccc2)c(C#N)c(C)c1Cl | – | · | – | 17 | – | –
CCCNC(=O)C[C@@H]1CC[C@@H]2[C@H](COC[C@H](O)CN2C(=O)Nc2ccccc2OC)O1 | – | – | – | – | – | –
CN1CCN(C(=O)C[C@@H]2CC[C@@H](NS(=O)(=O)c3cccc(F)c3)[C@@H](CO)O2)CC1 | – | – | – | – | – | –
CO[C@@H]1CN(C)C(=O)c2ccc(NC(=O)Cc3ccccc3)cc2OC[C@@H](C)NC[C@@H]1C | – | – | – | – | – | –
COc1ccc(C(C(=O)NC2CCCC2)N(Cc2ccccc2)C(=O)CNC(=O)c2ccco2)cc1 (stereo not drawn) | – | – | – | · | · | ·
O=C(CCc1ccc(O)c(O)c1)NNC(=S)Nc1ccc(Br)cc1Cl | – | · | – | – | -23.9 | –
O=C(CCOc1ccccc1)N1CCN(S(=O)(=O)c2cccs2)CC1 | – | 78 | – | · | · | ·
CC(=O)Nc1cccc(C(=O)OCc2ccccc2)c1 | – | – | – | · | · | ·
Nc1nc(N)c(C=Nc2ccc(Br)cc2)c(Nc2ccc(Br)cc2)n1 | – | – | · | – | -25 | –
C[C@@H]1CCCCO[C@H](CN(C)Cc2ccc(C(=O)O)cc2)[C@@H](C)CN([C@@H](C)CO)C(=O)c2cc(NC(=O)C3CCCCC3)ccc2O1 | – | · | – | – | – | –
C[C@@H]1CCCCO[C@@H](CN(C)C(=O)C2CCCCC2)[C@@H](C)CN([C@@H](C)CO)C(=O)c2cc(NC(=O)c3ccncc3)ccc2O1 | – | – | – | – | – | –
CCCNC(=O)C[C@H]1C[C@@H]2c3cc(NC(=O)Nc4ccccc4)ccc3O[C@@H]2[C@H](CO)O1 | – | – | – | · | – | ·
C[C@H](CO)N1C[C@H](C)[C@H](CN(C)C(=O)Nc2ccc3c(c2)OCO3)Oc2c(NS(=O)(=O)c3cccs3)cccc2C1=O | – | – | – | – | – | –
C[C@H]1CC=CCCNC(=O)[C@H](C)N(C)C(=O)c2ccccc2O1 (mixture of isomers) | · | · | · | · | – | ·
O=C(N[C@H]1CC[C@H](CCn2cc(-c3ccccc3F)nn2)O[C@H]1CO)c1ccc2c(c1)OCO2 | – | – | – | – | – | –
CNC[C@H]1Oc2ccc(NC(=O)Nc3ccc(F)cc3)cc2CC(=O)N([C@H](C)CO)C[C@@H]1C | – | – | – | 36 | – | –
COC(=O)C1CCCN1C(=O)C1CCCN1C(=O)CNC(=O)OCc1ccccc1 (stereo not drawn) | – | 82 | – | · | · | ·
SMILES | Cneo AK release | C2C12 statin | PGC1a acetyl inh | SIRT5 inh | rRNA inh HTS | S100A4 inh HTS
CCOC(=O)Cc1nnc(NC(=O)COc2ccc(OC)cc2)s1 | – | 130 | – | · | · | ·
COc1ccccc1CNC(=O)C[C@@H]1C[C@H]2c3cc(NC(=O)Nc4ccccc4F)ccc3O[C@H]2[C@@H](CO)O1 | 94.1 | – | – | – | – | –
C[C@H]1CN([C@@H](C)CO)C(=O)c2ccccc2-c2ccccc2CO[C@H]1CN(C)Cc1ccc(C(F)(F)F)cc1 | · | · | · | – | – | –
CNC[C@@H]1Oc2ccc(N)cc2CC(=O)N(C)C[C@H]1C | · | · | · | · | – | ·
CSCC[C@H](NC(=O)c1ccc(Br)o1)c1nnc2ccccn12 | – | – | 42.9 | – | – | –
COc1ccc(NC(=O)N(C)C[C@H]2OCc3cn(nn3)CCCC(=O)N([C@H](C)CO)C[C@H]2C)c(OC)c1 | · | – | – | · | – | ·
CCCNC(=O)C[C@@H]1CC[C@@H]2[C@H](COc3ccc(NC(=O)c4cscn4)cc3C(=O)N2C)O1 | · | – | – | · | – | ·
CN1C(=O)c2cc(NC(=O)c3ccc(Cl)cc3)ccc2OC[C@H]2O[C@@H](CC(=O)O)CC[C@@H]21 | – | – | – | – | – | –
COc1ccccc1N1CCN(c2ccc([N+](=O)[O-])cn2)CC1 | – | – | – | – | -21 | –
CC(C)c1ccc(N2CCN(C(=O)c3ccccc3NC(=O)/C=C\C(=O)O)CC2)cc1 | – | · | – | · | · | ·
CC#CC[N+](C)(C)CCCCCCCC | – | · | – | 25 | – | –
CC(C)NC(=O)Nc1ccc2c(c1)C(=O)N([C@@H](C)CO)C[C@@H](C)[C@H](CN(C)Cc1ccc(C(F)(F)F)cc1)OCCCC[C@@H](C)O2 | – | · | – | 16.9 | – | –
C[C@H](CO)N1C[C@H](C)[C@@H](CN(C)Cc2ccncc2)Oc2cc(C#CC(C)(C)O)ccc2S1(=O)=O | – | – | – | – | – | –
O=C(O)c1ccc2c(c1)N(Cc1ccc(F)cc1)C(=O)c1ccccc1S2 | – | – | – | – | -20 | –
O=C(C[C@H]1C=C[C@H](NS(=O)(=O)c2ccc(F)cc2)[C@H](CO)O1)NCc1ccc(Cl)c(Cl)c1 | – | – | – | – | – | –
CC(C)NC(=O)N(C)C[C@@H]1OCCCC[C@H](C)Oc2ccc(NC(=O)c3ccccc3)cc2C(=O)N([C@H](C)CO)C[C@H]1C | 90.9 | · | – | – | – | –
COc1cccc(NC(=O)N(C)C[C@H]2Oc3cc(C#CC4(O)CCCC4)ccc3S(=O)(=O)N([C@@H](C)CO)C[C@H]2C)c1 | – | – | – | – | – | –
Cc1ccc(N2CCN(/N=C/c3sccc3C)CC2)cc1 | – | 140 | – | · | · | ·
NCC[C@@H]1CC[C@H](NC(=O)C2CCCC2)[C@H](CO)O1 | – | – | – | – | – | –
CCOC(=O)N1CCN(S(=O)(=O)c2c(C)nc3scc(C)n3c2=O)CC1 | – | – | – | 31 | – | –
C[C@@H]1CCCCO[C@@H](CN(C)C(=O)Nc2ccc(F)cc2)[C@@H](C)CN([C@H](C)CO)C(=O)c2cc(NC(=O)Nc3ccc4c(c3)OCO4)ccc2O1 | – | – | – | – | – | –
CN(C)C(=O)C[C@H]1C[C@H]2c3cc(NS(C)(=O)=O)ccc3O[C@H]2[C@H](CO)O1 | – | – | – | – | – | –
COc1ccc(NC(=O)c2sccc2-n2cccc2)cc1 | – | – | – | – | -30.8 | –
CCCNC(=O)N1CC2(CN(C)C2)c2c([nH]c3cc(OC)ccc23)[C@@H]1CO | · | · | – | · | – | ·
O=C([C@H]1N[C@H]2c3ccc(/C=C/c4ccccc4)c(=O)n3C[C@H]2[C@@H]1CO)N1CCCCC1 | – | – | · | – | – | –
COc1ccc(S(=O)(=O)Nc2ccc3c(c2)C(=O)N([C@H](C)CO)C[C@H](C)[C@@H](CN(C)S(=O)(=O)c2cccs2)OCCCC[C@H](C)O3)cc1 | – | – | – | – | – | –
CCN(CC)N=Nc1ccc(S(N)(=O)=O)cc1 | · | · | – | 18 | – | –
CCNC(=O)C[C@H]1CC[C@@H](NC(=O)NC2CCCCC2)[C@H](CO)O1 | 97 | – | – | – | – | –
